{"source": "ChEMBL document CHEMBL1629705", "about": "“PSI-7851, a pronucleotide of beta-D-2'-deoxy-2'-fluoro-2'-C-methyluridine monophosphate, is a potent and pan-genotype inhibitor of hepatitis C virus replication” (Antimicrob Agents Chemother, 2010)", "key": {"[1]": {"target": "DNA-directed RNA polymerase II subunit RPB1 (Homo sapiens, UniProt P24928)", "assay": "Inhibition of human RNA polymerase 2 assessed as synthesis of RNA products at 500 uM", "outline": "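In vitro transcription by HeLa nuclear extract from CMV immediate-early promoter DNA. Mix: 400 μM ATP, CTP and UTP, 16 μM GTP, [α-32P]GTP, 3 mM MgCl2, in 20 mM HEPES pH 7.9 buffer with KCl, EDTA, DTT and glycerol. Inhibitor up to 1 mM. 30°C for 60 min. RNA purified, run on 6% sequencing gel and quantified by phosphorimager.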"}, "Influenza A virus [2]": {"system": "Influenza A virus", "assay": "Antiviral activity against Influenza A virus (A/Viet Nam/1203/2004(H5N1)) infected in HFF by neutral red assay", "assay_type": "functional, organism-based"}, "Hepatitis C virus [3]": {"system": "Hepatitis C virus", "assay": "Antiviral activity against Hepatitis C virus genotype 1b harboring Ntat protein assessed as viral RNA level by quantitative real-time PCR", "assay_type": "functional, organism-based, Hepacivirus hominis"}, "Hepatitis C virus [4]": {"system": "Hepatitis C virus", "assay": "Antiviral activity against Hepatitis C virus assessed as clearance of HCV from replicon cells at 2 uM", "assay_type": "functional, organism-based", "details": "Hepacivirus hominis", "outline": "(§1)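 ET-lunet replicon cells, 1 × 10^5/well, no G418, with compound at 0.1, 1 or 2 μM (final DMSO 0.5%). Passaged 1:3 or 1:4 every 3–4 days for 3 weeks with fresh compound, then 3 more weeks with 0.25 mg/ml G418 and no inhibitor. HCV RNA by RT-PCR normalized to rRNA (ΔΔCt vs DMSO) at each passage. Crystal violet colony staining at 6 weeks.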"}, "Hepatitis C virus [5]": {"system": "Hepatitis C virus", "assay": "Antiviral activity against Hepatitis C virus isolate Con1 harboring Btat protein assessed as viral RNA level by quantitative real-time PCR", "assay_type": "functional, organism-based, Hepacivirus hominis"}, "Hepatitis C virus [6]": {"system": "Hepatitis C virus", "assay": "Antiviral activity against Hepatitis C virus harboring NS5B polymerase S282T mutant gene infected in human HuH7 cells by luciferase-based replicon assay", "assay_type": "functional, Hepacivirus hominis", "details": "Huh-7"}, "Hepatitis C virus [7]": {"system": "Hepatitis C virus", "assay": "Antiviral activity against Hepatitis C virus assessed as inhibition of viral rebound at 1 uM after 3 weeks in presence of G418", "assay_type": "functional, organism-based", "details": "Hepacivirus hominis", "outline": "as §1"}, "Yellow fever virus": {"system": "Yellow fever virus", "assay": "Antiviral activity against Yellow fever virus 17D by neutral red assay", "assay_type": "functional"}, "Hepatitis B virus": {"system": "Hepatitis B virus", "assay": "Antiviral activity against Hepatitis B virus infected in human HepAD38 cells by quantitative real-time PCR", "assay_type": "functional, organism-based"}, "Influenza A virus [8]": {"system": "Influenza A virus", "assay": "Antiviral activity against Influenza A virus (A/Brisbane/10/2007(H3N2)) infected in HFF by neutral red assay", "assay_type": "functional, organism-based"}, "Hepatitis C virus [9]": {"system": "Hepatitis C virus", "assay": "Antiviral activity against Hepatitis C virus harboring wild-type NS5B infected in human lunet cells by luciferase-based replicon assay", "assay_type": "functional, Hepacivirus hominis", "outline": "(§2)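 ET-lunet cells with the ET genotype 1b replicon, wild-type or S96T/N142T (ET replicon with these mutations electroporated into Lunet cells, selected in 0.2 mg/ml G418). 3,000 cells/well, 4 days with serially diluted compound. Firefly luciferase luminescence read-out; EC90 from dose–response.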"}, "Hepatitis C virus [10]": {"system": "Hepatitis C virus", "assay": "Antiviral activity against Hepatitis C virus assessed as log reduction in viral RNA at 0.1 uM after 3 weeks", "assay_type": "functional, Hepacivirus hominis", "outline": "(§3)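 ET-lunet replicon cells seeded at 1 × 10^5/well without G418, treated at 0.1, 1 or 2 μM (final DMSO 0.5%). Passaged 1:3–1:4 every 3–4 days for 3 weeks with fresh compound. Then compound withdrawn and cells grown 3 more weeks in 0.25 mg/ml G418. HCV RNA by RT-PCR (ΔΔCt vs rRNA and DMSO controls, log change). Colonies fixed in formaldehyde and stained with crystal violet at 6 weeks.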"}, "Hepatitis C virus [11]": {"system": "Hepatitis C virus", "assay": "Antiviral activity against Hepatitis C virus assessed as log reduction in viral RNA at 2 uM after 3 weeks", "assay_type": "functional, Hepacivirus hominis", "outline": "as §3"}, "CCRF-CEM": {"system": "CCRF-CEM", "assay": "Mitochondrial toxicity in human CEM cells assessed as effect on mitochondrial cytochrome c oxidase subunit 2 gene level up to 100 uM after 14 days by quantitative real-time PCR assay", "assay_type": "cell-based", "details": "336 h", "outline": "(§4)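 HepG2 or CEM cells incubated 14 days with compound up to 100 μM, ddC as control. Medium and compound replenished on days 7 and 11. Mitochondrial COXII gene and nuclear rDNA measured by multiplex quantitative RT-PCR.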"}, "West Nile virus": {"system": "West Nile virus", "assay": "Antiviral activity against West Nile virus New York by neutral red assay", "assay_type": "functional, organism-based"}, "Influenza A virus [12]": {"system": "Influenza A virus", "assay": "Antiviral activity against Influenza A virus (A/Brisbane/59/2007 (H1N1)) infected in HFF by neutral red assay", "assay_type": "functional, organism-based"}, "Hepatitis C virus [13]": {"system": "Hepatitis C virus", "assay": "Antiviral activity against Hepatitis C virus H77 harboring Htat protein assessed as viral RNA level by quantitative real-time PCR", "assay_type": "functional, organism-based, Hepacivirus hominis", "details": "genotype 1a H77"}, "Hepatitis C virus [14]": {"system": "Hepatitis C virus", "assay": "Antiviral activity against Hepatitis C virus JFH1 assessed as viral RNA level by quantitative real-time PCR", "assay_type": "functional, organism-based, Hepacivirus hominis", "details": "JFH-1"}, "[15]": {"assay": "Cytotoxicity against human CEM cells assessed as inhibition of mitochondrial DNA synthesis", "assay_type": "cell-based", "details": "CEM (CCRF-CEM) cells", "outline": "as §4"}, "Hepatitis C virus [16]": {"system": "Hepatitis C virus", "assay": "Selectivity ratio of EC90 for Hepatitis C virus harboring NS5B polymerase S96T mutant gene to EC90 for HCV harboring wild type NS5B polymerase", "assay_type": "functional, Hepacivirus hominis"}, "Hepatitis C virus [17]": {"system": "Hepatitis C virus", "assay": "Antiviral activity against Hepatitis C virus harboring NS5B polymerase S96T mutant gene infected in human lunet cells by luciferase-based replicon assay", "assay_type": "functional, Hepacivirus hominis", "outline": "as §2"}, "[18]": {"assay": "Cytotoxicity against human HeLaP4 cells", "assay_type": "cell-based"}, "[19]": {"assay": "Cytotoxicity against human myeloid progenitor cells after 14 to 16 days by colony formation assay", "assay_type": "cell-based", "outline": "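Normal human bone marrow erythroid and myeloid progenitors, 2 × 10^4 cells per culture in methylcellulose with rh-SCF 50 ng/ml, rh-IL-3 10 ng/ml, rh-GM-CSF 10 ng/ml and rh-EPO 3 U/ml. Compound up to 50 μM, DMSO control 0.1%, 14–16 days.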"}, "Hepatitis C virus [20]": {"system": "Hepatitis C virus", "assay": "Antiviral activity against Hepatitis C virus harboring NS5B polymerase S96T/N142T mutant gene infected in human lunet cells by luciferase-based replicon assay", "assay_type": "functional, Hepacivirus hominis", "outline": "as §2"}}, "note": "Active and inactive are the calls of the source. No cut-off for these calls is given here."}
{"smiles": "C[C@@]1(F)[C@H](O)[C@@H](COP(=O)(O)OP(=O)(O)OP(=O)(O)O)O[C@H]1n1ccc(=O)[nH]c1=O", "note": "[GS-461203]", "values": [{"measurement": "inhibition", "setting": "[1]", "result": 85, "unit": "%"}]}
{"smiles": "CC(C)OC(=O)[C@H](C)NP(=O)(OC[C@H]1O[C@@H](n2ccc(=O)[nH]c2=O)[C@](C)(F)[C@@H]1O)Oc1ccccc1", "note": "(stereo partly drawn)", "values": [{"measurement": "EC50", "setting": "Influenza A virus [2]", "result": "> 100", "unit": "µM"}, {"measurement": "EC50", "setting": "Hepatitis C virus [3]", "result": 93, "unit": "nM"}, {"measurement": "EC90", "setting": "Hepatitis C virus [3]", "result": 750, "unit": "nM"}, {"measurement": "Activity", "setting": "Hepatitis C virus [4]", "result": "Active"}, {"measurement": "EC50", "setting": "Hepatitis C virus [5]", "result": 90, "unit": "nM"}, {"measurement": "EC90", "setting": "Hepatitis C virus [5]", "result": 650, "unit": "nM"}, {"measurement": "EC90", "setting": "Hepatitis C virus [6]", "result": 7.4, "unit": "µM"}, {"measurement": "inhibition", "setting": "Hepatitis C virus [7]", "result": "Active"}, {"measurement": "EC50", "setting": "Yellow fever virus", "result": "> 100", "unit": "µM"}, {"measurement": "EC50", "setting": "Hepatitis B virus", "result": "> 100", "unit": "µM"}, {"measurement": "EC50", "setting": "Influenza A virus [8]", "result": "> 100", "unit": "µM"}, {"measurement": "EC90", "setting": "Hepatitis C virus [9]", "result": 520, "unit": "nM"}, {"measurement": "FC", "setting": "Hepatitis C virus [10]", "result": 0.58}, {"measurement": "FC", "setting": "Hepatitis C virus [11]", "result": ">5"}, {"measurement": "Activity", "setting": "CCRF-CEM", "result": "Non-toxic"}, {"measurement": "EC50", "setting": "West Nile virus", "result": "> 100", "unit": "µM"}, {"measurement": "EC50", "setting": "Influenza A virus [12]", "result": "> 100", "unit": "µM"}, {"measurement": "EC50", "setting": "Hepatitis C virus [13]", "result": 430, "unit": "nM"}, {"measurement": "EC90", "setting": "Hepatitis C virus [13]", "result": 1220, "unit": "nM"}, {"measurement": "EC50", "setting": "Hepatitis C virus [14]", "result": 180, "unit": "nM"}, {"measurement": "EC90", "setting": "Hepatitis C virus [14]", "result": 520, "unit": "nM"}, {"measurement": "CC90", "setting": "[15]", "result": "< 3000", "unit": "nM"}, {"measurement": "Selectivity ratio", "setting": "Hepatitis C virus [16]", "result": 0.66}, {"measurement": "EC90", "setting": "Hepatitis C virus [17]", "result": 390, "unit": "nM"}, {"measurement": "CC50", "setting": "[18]", "result": "> 100", "unit": "µM"}, {"measurement": "CC50", "setting": "[19]", "result": "> 50", "unit": "µM"}, {"measurement": "EC90", "setting": "Hepatitis C virus [20]", "result": 390, "unit": "nM"}]}
